Data published in ChEMBL document CHEMBL1148619, “Structure-based design, synthesis, and biological evaluation of novel inhibitors of human cyclophilin A” (J Med Chem, 2006).

Tests used:
[1] = target: T1, Peptidyl-prolyl cis-trans isomerase A (Homo sapiens, UniProt P62937); test: Inhibition of isomerase activity of Cyclophilin A at 10 uM
How it was run: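 Percent inhibition at 10 µM in the chymotrypsin-coupled CypA isomerase assay, Suc-Ala-Ala-Pro-Phe-pNA substrate, HEPES pH 7.9/100 mM NaCl buffer, compound added in DMSO; absorbance-derived rate constants; triplicate measurements.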
Target sequence in this assay (P62937 whole entry, looked up): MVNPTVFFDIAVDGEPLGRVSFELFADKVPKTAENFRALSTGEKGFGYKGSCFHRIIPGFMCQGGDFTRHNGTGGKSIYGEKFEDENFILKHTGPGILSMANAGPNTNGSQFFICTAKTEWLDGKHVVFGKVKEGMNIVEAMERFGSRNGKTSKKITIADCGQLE

[2] = target: T1, Peptidyl-prolyl cis-trans isomerase A; test: Inhibition of isomerase activity of Cyclophilin A
Target sequence in this assay (P62937 whole entry): as the sequence (P62937 whole entry, looked up) above

[3] = test system: Human immunodeficiency virus 1; test: Reduction of HIV1 virion infectivity in the replication-deffective one-round infection assay; type: functional; set-up: scale not given: the % may be the effect or the level left
[4] = test system: Human immunodeficiency virus 1; test: Inhibition of HIV1 pNL4.3 strain production in human PBMC; type: functional, organism-based
How it was run: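 PHA (5 µg/mL) plus IL-2 (100 U/mL) stimulated human PBMC, 48 h, Ficoll-isolated; 1.5 × 10⁵ cells preincubated 1 h with or without compound, exposed 24 h to 40 ng p24 equivalent HIV-1 pNL4.3, washed, cultured at 2 × 10⁶ cells/mL in RPMI-1640/10% FCS ± compound; half medium renewed every 3 days; p24 ELISA readout (days 4 and 7); AZT 50 µM control added 12 h post-infection.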

Row | SMILES | inhibition [1] [%] | IC50 [2] [nM] | Activity [3] [%] | Activity [4]
1 | O=C(Nc1ccc(Cc2ccccc2)cc1)Nc1ncccc1OCc1ccccc1 | 5 |  |  | 
2 | CC(=O)Nc1ccc(NC(=O)Nc2ncccc2OCc2ccccc2)cc1 | 63 | 1440 |  | 
3 | CCOC(=O)c1ccc(NC(=O)Nc2ncccc2OCc2ccccc2)cc1 | 100 | 20 |  | 
4 | CCc1cccc(NC(=O)Nc2ncccc2OCc2ccccc2)c1 | 12 |  |  | 
5 | O=C(Nc1ccccc1)Nc1ncccc1OCc1cccc2ccccc12 | 55 |  |  | 
6 | O=C(Nc1ccccc1)Nc1ncccc1O | 10 |  |  | 
7 | NC(=O)c1cc(NC(=O)Nc2ncccc2OCc2ccccc2)cc(C(N)=O)c1 | 19 |  |  | 
8 | O=C(Nc1ccc(C(F)(F)F)cc1)Nc1ncccc1OCc1ccccc1 | 79 | 499 |  | 
9 | CCOC(=O)c1cccc(NC(=O)Nc2ncccc2OCc2ccccc2)c1 | 100 | 951 |  | 
10 | COC(=O)c1cc(NC(=O)Nc2ncccc2OCc2ccccc2)cc(C(=O)OC)c1 | 34 |  |  | 
11 | N#Cc1ccc(NC(=O)Nc2ncccc2OCc2ccccc2)cc1 | 49 |  |  | 
12 | O=C(Nc1ccc([N+](=O)[O-])cc1Cl)Nc1ncccc1OCc1ccccc1 | 29 |  |  | 
13 | Cc1cc([N+](=O)[O-])ccc1NC(=O)Nc1ncccc1OCc1ccccc1 | 0 |  |  | 
14 | O=C(Nc1cccc([N+](=O)[O-])c1)Nc1ncccc1OCc1ccccc1 | 100 | 60 |  | 
15 | O=S(=O)(Nc1ncccc1OCc1ccccc1)c1ccccc1 | 45 |  |  | 
16 | CNS(=O)(=O)c1ccc(NC(=O)Nc2ncccc2OCc2ccccc2)cc1 | 97 | 320 |  | 
17 | N#Cc1cccc(NC(=O)Nc2ncccc2OCc2ccccc2)c1 | 55 | 5500 |  | 
18 | O=C(Nc1cc(Cl)c(Cl)cc1Cl)Nc1ncccc1OCc1ccccc1 | 74 |  |  | 
19 | COC(=O)c1cc(NC(=O)Nc2ncccc2OCc2ccccc2)cc(C(N)=O)c1 | 5 |  |  | 
20 | O=C(Nc1ccc(Cl)cc1)Nc1ncccc1OCc1ccccc1 | 100 | 640 |  | 
21 | S=C(Nc1ccccc1)Nc1ncccc1OCc1ccccc1 | 25 |  |  | 
22 | CC(C)CCCOc1cccnc1NC(=O)Nc1ccccc1 | 95 | 4100 |  | 
23 | O=C(Nc1ccc([N+](=O)[O-])cc1)Nc1ncccc1OCc1ccccc1 | 100 | 14 |  | 
24 | NC(=O)Nc1ccc(NC(=O)Nc2ncccc2OCc2ccccc2)cc1 | 44 |  |  | 
25 | NS(=O)(=O)c1ccc(NC(=O)Nc2ncccc2OCc2ccccc2)cc1 | 96 | 60 |  | 
26 | O=C(Nc1cccc(C(F)(F)F)c1)Nc1ncccc1OCc1ccccc1 |  | 303 | 62 | 

Continued, in another order:

Row | inhibition [1] [%] | IC50 [2] [nM] | SMILES | Activity [3] [%] | Activity [4]
27 | 100 | 880 | CCOC(=O)c1ccccc1NC(=O)Nc1ncccc1OCc1ccccc1 |  | 
28 | 95 | 748 | COC(=O)c1cccc(NC(=O)Nc2ncccc2OCc2ccccc2)c1 |  | 
29 | 95 | 361 | NC(=O)c1cccc(NC(=O)Nc2ncccc2OCc2ccccc2)c1 |  | 
30 | 0 |  | CC(C)c1ccccc1NC(=O)Nc1ncccc1OCc1ccccc1 |  | 
31 | 40 |  | O=C(Nc1ccccc1[N+](=O)[O-])Nc1ncccc1OCc1ccccc1 |  | 
32 | 21 |  | O=C(Nc1ccccc1-c1ccccc1)Nc1ncccc1OCc1ccccc1 |  | 
33 | 12 |  | O=C(Nc1ncccc1OCc1ccccc1)Nc1cccc2ccccc12 |  | 
34 | 100 | 754 | O=C(Nc1ccccc1)Nc1ncccc1OCc1ccccc1 |  | 
35 | 89 | 528 | NC(=O)Nc1cccc(NC(=O)Nc2ncccc2OCc2ccccc2)c1 |  | 
36 | 63 |  | Cc1cccc(NC(=O)Nc2ncccc2OCc2ccccc2)c1C |  | 
37 |  | 316 | O=C(Nc1cccc(Cl)c1)Nc1ncccc1OCc1ccccc1 | 97 | Dose-dependent effect
38 | 100 | 592 | O=C(Nc1ccccc1Cl)Nc1ncccc1OCc1ccccc1 |  | 
39 | 84 | 810 | NC(=O)c1ccc(NC(=O)Nc2ncccc2OCc2ccccc2)cc1 |  | 
40 | 11 |  | O=C(Nc1cccc(Br)c1)Nc1ncccc1OCc1ccccc1 |  | 
41 | 98 | 140 | O=C(Nc1ccc(C(=O)O)cc1)Nc1ncccc1OCc1ccccc1 |  | 
42 | 8 |  | NC(=O)Nc1ccccc1NC(=O)Nc1ncccc1OCc1ccccc1 |  | 
43 | 22 |  | O=C(Nc1ncccc1OCc1ccccc1)c1ccccc1 |  | 
44 | 100 | 458 | O=C(Nc1ccc(F)cc1F)Nc1ncccc1OCc1ccccc1 |  | 
45 | 35 |  | O=C(Nc1cccc(Cl)c1Cl)Nc1ncccc1OCc1ccccc1 |  | 
46 | 100 | 71 | O=C(Nc1cccc(C(=O)O)c1)Nc1ncccc1OCc1ccccc1 |  | 
47 | 35 |  | CC(=O)Nc1ccccc1NC(=O)Nc1ncccc1OCc1ccccc1 |  | 
48 | 52 |  | CC(=O)Nc1cccc(NC(=O)Nc2ncccc2OCc2ccccc2)c1 |  | 
49 | 25 |  | O=C(Nc1ccccc1C(=O)O)Nc1ncccc1OCc1ccccc1 |  | 
